# Screening results from PubChem BioAssay.
# CHRM5 antagonist = human M5 muscarinic receptor antagonists, primary screen, CHO cells, Fluo-8 calcium fluorescence; Muscarinic acetylcholine receptor M5 (Homo sapiens), P08912; AID 624040, 2012; inhibition, % at 3 µM; 360,000 tested, 0.59% active; CHO-hM5 cells, ACh EC80;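 active = inhibition above a per-plate cutoff, the mean of that plate's test compounds plus 3 SD, cut at about 27% in these data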;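 also: 0% = acetylcholine EC80 with DMSO and 100% = DMSO without agonist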
# Target sequence (P08912 whole entry, looked up): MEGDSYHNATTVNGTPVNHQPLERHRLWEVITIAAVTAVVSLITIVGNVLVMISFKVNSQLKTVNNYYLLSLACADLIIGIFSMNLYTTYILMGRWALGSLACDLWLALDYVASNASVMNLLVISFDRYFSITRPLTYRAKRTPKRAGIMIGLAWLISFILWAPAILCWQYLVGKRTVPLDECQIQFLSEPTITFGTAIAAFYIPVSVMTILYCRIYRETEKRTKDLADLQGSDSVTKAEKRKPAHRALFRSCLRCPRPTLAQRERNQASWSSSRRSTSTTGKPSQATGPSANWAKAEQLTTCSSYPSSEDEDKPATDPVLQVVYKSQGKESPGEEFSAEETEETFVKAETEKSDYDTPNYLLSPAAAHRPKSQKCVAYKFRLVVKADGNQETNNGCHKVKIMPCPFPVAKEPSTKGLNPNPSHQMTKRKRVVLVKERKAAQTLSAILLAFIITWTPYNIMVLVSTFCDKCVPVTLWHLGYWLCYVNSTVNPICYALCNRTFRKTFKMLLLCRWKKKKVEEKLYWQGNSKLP
# M4 antag = human M4 muscarinic receptor antagonists, primary screen, CHO cells, Fluo-8 calcium fluorescence; 360,000 tested, 0.73% active; CHO-hM4 cells, ACh EC80; inhibition, % at 3 µM; Muscarinic acetylcholine receptor M4 (Homo sapiens), P08173;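 active = inhibition above its plate's cutoff, the mean inhibition of sample wells plus 3 SD, cut at about 27% in these data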;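 also: 0% = acetylcholine EC80 with DMSO and 100% = DMSO without agonist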
# M5 PAM = human M5 muscarinic receptor positive allosteric modulators, primary screen, CHO-K1 cells, Fluo-8 calcium fluorescence | Muscarinic acetylcholine receptor M5 (Homo sapiens), P08912 | AID 624038, 2012 | CHO-K1 hM5, ACh EC20 PAM; 0% = ACh EC20, 100% = ACh EC100 | activation, % at 3 µM | 360,000 tested, 0.3% active;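 active = activation above the run cutoff, the mean activation of all test compounds plus 3 SD, cut at about 18% in these data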
#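 Assay system: CHO-K1 hM5 cells. Also added: acetylcholine at EC20 concentration, added after compound. Dosing: 3 µM, single dose. Times: compound preincubation 140 s before EC20 acetylcholine addition. Signal: Fluo-8 calcium fluorescence. Measure: % activation relative to EC20 and EC100 ACh responses. Repeats: singlicate, one well per test compound.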
# M4 ag = human M4 muscarinic receptor agonists, primary screen, CHO-K1 cells, Fluo-8 calcium fluorescence | Muscarinic acetylcholine receptor M4 (Homo sapiens), P08173 | CHO-K1 hM4/Gqi5; vehicle 0%, full acetylcholine response 100% | activation, % at 3 µM | 360,000 tested, 0.14% active | AID 624127, 2012;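 active = activation above the run mean over all test wells plus 3 SD, cut at about 32% in these data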;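 also: peak over basal fluorescence ratio per well then scaled between controls; 0% = DMSO wells and 100% = acetylcholine at EC100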
# CHRM5 agonist = human M5 muscarinic receptor agonists, primary screen, CHO-K1 cells, Fluo-8 calcium fluorescence; activation, % at 3 µM; 360,000 tested, 0.19% active; CHO-K1 hM5 cells; 0% DMSO wells, 100% maximal acetylcholine response; AID 624037, 2012;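 active = activation above the run's mean over test compounds plus 3 SD, cut at about 23% in these data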;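 also: signal is peak over basal fluorescence ratio across the kinetic read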
# M4 PAM = human M4 muscarinic receptor positive allosteric modulators, primary screen, CHO-K1 cells, Fluo-8 calcium fluorescence; Muscarinic acetylcholine receptor M4 (Homo sapiens), P08173; CHO-K1 hM4/Gqi5, ACh EC20; 0% = ACh EC20, 100% = maximal ACh; activation, % at 3 µM; 360,000 tested, 0.4% active; AID 624126, 2012;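 active = activation above its plate's cutoff, the mean activation of sample wells plus 3 SD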
# Active calls of the source: *. This is a sample that favours compounds with a hit; in the whole collection about 1.8% have one here.
SMILES,CHRM5 antagonist,M4 antag,M5 PAM,M4 ag,CHRM5 agonist,M4 PAM
Cc1ccc(S(=O)(=O)n2ccc3c2CCCC3=O)cc1,37*,27*,-21,2,-9,-17
CCN(CC)c1ccc(C=C2C(=O)OC3(CCCCC3)OC2=O)cc1,10,-3,-2,0,-3,9
Cn1c(=O)c2[nH]c(C3CCCC3)nc2n(C)c1=O,0,101*,-4,1,1,-20
Fc1ccc(-n2c(CN3CCCCC3)n[nH]c2=S)cc1,1,-5,21*,1,2,10
Cc1c(-n2cc(C(=O)c3cc(F)ccc3O)cc(C#N)c2=O)c(=O)n(-c2ccccc2)n1C,0,-4,1,3,2,1
CCOC(=O)C1CCN(C(=O)c2sccc2Cl)CC1,-5,-7,9,0,-1,10
Clc1ccc(OCc2nnc(SCCN3CCCCC3)n2Cc2ccco2)cc1,12,58*,-17,1,-7,-27
CN1CCN(C(=O)/C=C/c2cn(-c3ccccc3)nc2-c2ccc3c(c2)OCCO3)CC1,-5,-13,19*,6,2,9
Cc1c(C(c2ccc(O)cc2)c2c(C)n(C)n(-c3ccccc3)c2=O)c(=O)n(-c2ccccc2)n1C,31*,-4,-13,12,1,-8
CC(=O)c1c(C)n(CC(=O)NCc2ccc3c(c2)OCO3)c2ccccc12,29*,10,-18,13,1,-8
Cn1cccc1C(=O)OCC(=O)N1CCc2ccccc2C1,9,-17,-2,1,2,0
CC(=O)COc1cccc2ccc(/C=C/c3ccc(Br)s3)nc12,-10,-24,23*,6,8,-4
O=C(NCc1ccccc1)C(=O)Nc1nc(C23CC4CC(CC(C4)C2)C3)cs1,2,26,-4,-1,0,-8
COc1ccc(C(=O)n2nc(C)c(Br)c2C)cc1,-10,4,21*,1,-10,12
COc1ccc(C(=O)NC(C)CCc2ccccc2)c(O)c1 (configuration not stated),9,1,-7,7,2,-4
Cn1ccc(C(=O)NC(=S)N2CCSCC2)n1,3,1,-2,0,-2,-4
CN(C)CC/C=C1\c2ccccc2Sc2cc(F)c(Cl)cc21,100*,99*,-32,17,-19,-66
Cc1ccc(S(=O)(=O)N2CCOCC2)cc1NC(=O)COC(=O)COc1ccccc1[N+](=O)[O-],16,-12,3,5,-2,9
CNCCC=C1c2ccccc2C=Cc2ccccc21,99*,90*,-18,4,1,-18
COC(=O)c1cc(S(=O)(=O)NCC2CCN(CCc3ccc(OC)cc3)CC2)c[nH]1,10,2,-4,1,-7,-2
CN(Cc1ccccc1)c1nc2c(c(=O)n(C)c(=O)n2C)n1CCCc1ccccc1,13,27*,-16,3,-5,-10
Cc1ccc([C@H]2N[C@]3(CCCN(CC4CCCCC4)C3=O)[C@H]3C(=O)N(C)C(=O)[C@@H]23)cc1,-4,-9,4,0,-1,4
c1ccc(-c2csc(Nc3ccccn3)n2)cc1,-8,0,14,-1,13,4
Cc1ccc(C2N(c3ccccc3)C(=S)N3CCCN23)cc1 (configuration not stated),10,48*,-29,0,-13,-14
CCCCN1C(=O)/C(=C/C=C2\SCCN2C)SC1=S,21,14,-9,21,40*,-7
SMILES,CHRM5 antagonist,M4 antag,M5 PAM,M4 ag,CHRM5 agonist,M4 PAM
COc1ccc(CCNC(=O)CCCCC(=O)NCCc2ccc(OC)cc2)cc1,16,0,-2,0,-3,-1
O=C1NC(=S)S/C1=C\C=C\c1ccc([N+](=O)[O-])o1,48*,68*,-10,22,26*,-20
Cc1ccc(S(=O)(=O)N2C[C@@H](C)[C@]3(C2)[C@H](O)[C@H](OC(=O)NC2CC2)C[C@H]2C(=O)N(c4ccccc4)C(=O)[C@H]23)cc1,-6,-6,-2,1,-1,-3
CCC(=O)N(Cc1cc(=O)[nH]c2ccccc12)c1ccc(C)cc1,2,11,-5,0,-2,-18
O=C1C(=C2CCc3ccccc32)Cc2ccccc21,-1,5,-2,0,-2,0
CCOC(=O)N1CCN(CCC(=O)Nc2ccc(Br)c(C)c2)CC1,1,1,-6,8,2,-15
C(=N\Nc1nc(-c2ccccc2)cs1)/c1ccncc1,6,-2,-8,4,0,0
COc1ccc(CN(C(=O)CSc2nnc(-c3ccc(F)cc3)o2)c2ccc(F)cc2)cc1,6,1,-3,2,3,6
CCOC(=O)c1ccc(NC(=O)c2ccc(C)c(S(=O)(=O)N3CCOCC3)c2)cc1,29*,39*,-16,18,4,-11
O=C(NC1CCCC1)C1CC(=O)N(c2ccccc2)C1 (configuration not stated),2,6,3,0,0,-2
Cn1ccc(C(=O)N/N=C/c2c[nH]c3ccccc23)n1,-3,-23,28*,3,1,-1
CCOC(=O)c1c(NC(=O)COc2cccc3c2CCN(CC)C3=O)sc2c1CCC2,-3,4,9,2,5,22*
CN(C)CC#CCC(O)(c1ccccc1)C1CCCCC1 (configuration not stated),96*,92*,-31,3,-16,-17
Cc1cc2c3c([nH]c2cc1S(=O)(=O)NCc1ccc(CN2CCCCCC2)o1)CCCC3=O,1,68*,-3,0,-11,-27
